Screening data from PubChem BioAssay.
Glyco luc inh: N-linked glycosylation inhibition; 360,000 tested, 0.23% active; reporter increase, % at 12.5 µM; AID 588692; D54 ERlucT glycosylation luciferase reporter, 24 h; percent of 100 nM tunicamycin response;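 active = mean luciferase reporter signal, scaled so untreated is 0 and the glycosylation-blocking control 100, at or above a set limit in every replicate; inconclusive = mean reaches the limit but not every replicate does; inactive = mean below the limit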;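 note: luciferase carries N-glycosylation sites so blocking glycosylation raises the light; 0% = median of neutral control wells and 100% = median of 100 nM tunicamycin wells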
bovine MsrA act: bovine methionine sulfoxide reductase A activation; activation, % at 10.6 µM; AID 602163; 360,000 tested, 0.3% active; purified bovine MsrA, absorbance read-out; in the data active = activation above about 7.5%;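 note: 0% = vehicle and 100% = reference activator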
aDG glyco act: increases alpha dystroglycan glycosylation; activation, % at 10 µM; Pro5-aDG cells, alpha-DG glycosylation AlphaScreen (IIH6); 0% Pro5, 100% B10-LARGE cell signal; 360,000 tested, 0.22% active;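 active = activation of at least 8% versus controls, or a plate z-score of at least 8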;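 note: Pro5 are CHO cells carrying HIG-tagged alpha-DG that lacks glycosylation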
Vif imaging: inhibitors of HIV Vif. HEK293T cells, Vif self-association by quenched fluorescence, imaging, 24 h. inhibition, % at 7.49 µM. 340,000 tested, 0.35% active. AID 602346; in the data active = inhibition above about 50%, passing the limit was not always enough; inconclusive = no clear call, values can overlap the other calls; inactive = below about 31%
MsrA inhibitor: inhibitors of bovine MsrA; purified bovine MsrA, absorbance read-out; inhibition, % at 15.5 µM; 360,000 tested, 0.75% active; AID 651718;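 note: 0% = vehicle wells with enzyme and 100% = reference inhibitor wells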
UCH37 inh: inhibitors of human deubiquitinating enzyme UCH37; Q9Y5K5; purified proteasome/UCH37, Ub-AMC cleavage fluorescence; inhibition, % (no concentration beside the values); 330,000 tested, 0.33% active; AID 588478;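 active = mean inhibition over replicate wells above about 20%, limit read from the data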;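 note: 0% = compound-free wells with enzyme and 100% = wells lacking proteasome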
Target sequence (Q9Y5K5 whole entry, looked up): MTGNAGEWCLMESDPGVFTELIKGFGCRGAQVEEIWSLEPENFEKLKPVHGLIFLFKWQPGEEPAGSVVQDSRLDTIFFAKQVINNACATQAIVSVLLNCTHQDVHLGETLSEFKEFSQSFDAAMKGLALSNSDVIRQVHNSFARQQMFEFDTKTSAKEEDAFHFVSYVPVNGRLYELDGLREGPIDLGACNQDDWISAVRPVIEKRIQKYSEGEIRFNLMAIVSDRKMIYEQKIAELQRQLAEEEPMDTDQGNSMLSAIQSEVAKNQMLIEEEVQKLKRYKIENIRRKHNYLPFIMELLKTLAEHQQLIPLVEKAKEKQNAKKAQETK
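assay system = human UCH37 enzyme supplied as purified proteasome complex | amount = proteasome at 0.15 nM in the dispensed enzyme solution | schedule = 30 min compound-proteasome preincubation then 25 min substrate reaction, room temperature | measured by = fluorescence, ex 355 nm, em 460 nm | benchmarks = no-proteasome wells (full inhibition) and compound-free wells (no inhibition)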
MsrA inh confirm: confirmation of bovine MsrA inhibitors | shares compounds with MsrA inhibitor | purified bovine MsrA, absorbance read-out | inhibition, % at 15.5 µM | 2,300 tested, 41% active | AID 651822;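 note: coupled to thioredoxin reductase with NADPH and selenocystamine and DMSO as substrate; 0% = vehicle only and 100% = full effect of reference inhibitor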
The depositor's hits bear a star. The list is not random: actives were taken first. Their share in the collection is about 1.9%. Cut-off read from the data, not from the text of the source, unless noted: active = inhibition above about 4.5%; inactive = the rest.

`Cc1ccc(/C=N/NC(=O)c2nnn(-c3nonc3N)c2-c2ccc3c(c2)OCO3)s1` gave Glyco luc inh 4, bovine MsrA act -5, aDG glyco act 0, Vif imaging 6, MsrA inhibitor 5.0* and MsrA inh confirm 4.6*.
`O=C(NN=C/C(Br)=C\c1ccccc1)c1cccs1` gave UCH37 inh 2.
For O=C(O)CCC(=NNc1ccccc1[N+](=O)[O-])c1cccs1 the results were UCH37 inh 12.
O=C1C(Nc2ccccc2)=C(N2CCCCC2)C(=O)c2ccccc21 was read as Glyco luc inh -11, bovine MsrA act -3, aDG glyco act 2, Vif imaging 25, MsrA inhibitor 1 and UCH37 inh 7.
For CN(C)CCN(Cc1cc2cc3c(cc2[nH]c1=O)OCCO3)C(=S)NCC1CCCO1 (configuration not stated) the results were Glyco luc inh 3, bovine MsrA act -4, aDG glyco act 0, Vif imaging 0, MsrA inhibitor 5.2*, UCH37 inh -136 and MsrA inh confirm 1.
Screening O=c1[nH]n2c(=O)c3c([nH]c2c1N=Nc1cccc(C(F)(F)F)c1)CCCC3 returned Glyco luc inh 5, bovine MsrA act -7, aDG glyco act 0, Vif imaging 5, MsrA inhibitor 1 and UCH37 inh 15.
Screening COc1ccc(-c2coc3cc(O)cc(O)c3c2=O)cc1OC returned Glyco luc inh 3, bovine MsrA act -4, aDG glyco act 0, Vif imaging -3, MsrA inhibitor 2 and UCH37 inh 4.
COC(=O)C1=C(C)NC(C)=C(C(=O)OC)C1c1ccc(OC(=O)c2ccco2)cc1 was read as Glyco luc inh 5, bovine MsrA act 1, aDG glyco act 0, Vif imaging 19, MsrA inhibitor 1 and UCH37 inh -8.
`COc1ccc(C(=O)NN=C(C)CC(=O)Nc2cccc(C(F)(F)F)c2)cc1` gave UCH37 inh 2.
Screening CCC(C)Oc1ccc(/C=C/c2[nH]c(=O)[nH]c(=O)c2[N+](=O)[O-])cc1OC (configuration not stated) returned Glyco luc inh 1, bovine MsrA act -3, aDG glyco act 0, Vif imaging -2, MsrA inhibitor 7.6*, UCH37 inh 13 and MsrA inh confirm 4.6*.
For CCOc1ccc2[nH]c(C(=O)N/N=C/c3cc(OC)c(OC)c(OC)c3)cc2c1 the results were Glyco luc inh 22, bovine MsrA act -5, aDG glyco act 0, Vif imaging -16, MsrA inhibitor 5.4* and MsrA inh confirm 4.8*.
For O=C(Nc1cccc(F)c1)c1cccc2c1C(=O)N(C1CCCCC1)C2 the results were Glyco luc inh -10, bovine MsrA act -2, aDG glyco act 1, Vif imaging 4, MsrA inhibitor 1 and UCH37 inh 1.
CCc1noc(C)c1C(=O)Nc1nc(-c2cc(C)ccc2C)c(C)s1 was read as Glyco luc inh -7, bovine MsrA act -15, aDG glyco act 0, MsrA inhibitor 18*, UCH37 inh 2 and MsrA inh confirm 21*.
Screening O=C(Nc1nc2ccc(S(=O)(=O)N3CCOCC3)cc2s1)c1cccs1 returned Glyco luc inh 0, bovine MsrA act -2, aDG glyco act 0, Vif imaging -25, MsrA inhibitor 5.6*, UCH37 inh -2 and MsrA inh confirm 4.
`Cc1nn(CC(=O)NCc2ccccc2)c(C)c1[N+](=O)[O-]` gave Glyco luc inh 0, bovine MsrA act 0, aDG glyco act 0, Vif imaging 5, MsrA inhibitor 0 and UCH37 inh 5.
`Cc1oc2c(c1C(=O)N1CCC(C)CC1)C(=O)c1ccccc1C2=O` gave MsrA inhibitor 13*, UCH37 inh 13 and MsrA inh confirm 6.0*.
Screening O=C(CNC(=O)c1cccc(F)c1)NN=Cc1cccc([N+](=O)[O-])c1 returned UCH37 inh 5.
For O=C1C(Cl)=C(NCCCN2CCOCC2)C(=O)N1CCc1ccccc1 the results were Glyco luc inh -2, bovine MsrA act 0, aDG glyco act 0, Vif imaging -3, MsrA inhibitor 27*, UCH37 inh 3 and MsrA inh confirm 25*.
`O=C(N/N=C/C(Cl)=C/c1ccc([N+](=O)[O-])cc1)C(=O)Nc1ccccc1C(=O)O` gave Glyco luc inh 2, bovine MsrA act -4, aDG glyco act 0, MsrA inhibitor 7.5* and MsrA inh confirm 3.
Cc1ccc(S(=O)(=O)NCCNc2ccc([N+](=O)[O-])cc2C(F)(F)F)cc1 was read as Glyco luc inh -2, bovine MsrA act -3, aDG glyco act 2, Vif imaging -6, MsrA inhibitor 29*, UCH37 inh 6 and MsrA inh confirm 21*.
For CC(=NNC(=O)c1nnn(-c2nonc2N)c1C)c1ccc(-c2ccccc2)cc1 the results were UCH37 inh -6.
`CCN(C(=O)CSc1nc2nc(C)cc(C)n2n1)c1ccccc1` gave Glyco luc inh -2, bovine MsrA act -2, aDG glyco act 0, Vif imaging -3, MsrA inhibitor 4.8*, UCH37 inh -1 and MsrA inh confirm 2.
Nc1nonc1-c1nc2ccccc2n1CC(=O)N/N=C/c1ccc(-c2cccc(C(=O)O)c2)o1 was read as Glyco luc inh 4, bovine MsrA act -5, aDG glyco act 0, Vif imaging -2, MsrA inhibitor 5.7* and MsrA inh confirm 6.3*.
COc1ccccc1OCCn1cc(C=NNC(N)=S)c2ccccc21 was read as UCH37 inh 7.
COc1ccc2cc(-c3[nH]ncc3CN3CCCC3c3nonc3C)ccc2c1 (configuration not stated) was read as Glyco luc inh 14, bovine MsrA act -6, aDG glyco act 0, Vif imaging 3, MsrA inhibitor 33*, UCH37 inh -2 and MsrA inh confirm 26*.
Screening O=C(NCc1ccccc1)C1=C[C@H](c2ccc3c(c2)OCO3)C[C@H](OCc2ccc(CO)cc2)O1 returned Glyco luc inh 0, bovine MsrA act 0, aDG glyco act 0, Vif imaging -2, MsrA inhibitor 0 and UCH37 inh 4.
For CC1=C(C(=O)c2ccccc2)C(c2ccc(OC(F)F)cc2)NC(=S)N1 (configuration not stated) the results were Glyco luc inh 23, bovine MsrA act -3, aDG glyco act 0, Vif imaging -2, MsrA inhibitor 2 and UCH37 inh 7.
`CCOc1ccccc1Nc1cc2n(c(=O)n1)CCc1cc(OC)c(OC)cc1-2` gave Glyco luc inh 3, bovine MsrA act -1, aDG glyco act 0, Vif imaging -11, MsrA inhibitor 6.9* and MsrA inh confirm 4.
`CCOc1ccccc1-c1cc(C(=O)N/N=C/c2ccc(O)c(OC)c2)c2ccccc2n1` gave Glyco luc inh -11, bovine MsrA act -7, aDG glyco act 0, Vif imaging 12, MsrA inhibitor 4.9* and MsrA inh confirm 2.
`O=C(O)COc1ccccc1C=NNC(=O)c1ccc(F)cc1` gave UCH37 inh 3.
